Assays:
Salmonella typhimurium [1] = experiment: Genotoxicity in Salmonella typhimurium TA98 by Ames test in absence of S9 fractions; assay type: toxicity, organism-based; settings: salmonella enterica subsp. enterica serovar typhimurium
How it was run: (§1)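 Ames II liquid fluctuation microplate variant of the bacterial reverse mutation assay, run on the free heteroaryl amines released from the urea inhibitors. The TAMix strain mixture (TA7001–TA7006) detects base-pair substitutions and TA98 detects frameshift mutations. For metabolic activation, compounds were preincubated with rat liver S9 extract or run without it. Results were scored as positive or negative.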

Salmonella typhimurium [2] = experiment: Genotoxicity in Salmonella typhimurium TA98 by Ames test in presence of S9 fractions; assay type: toxicity, organism-based, S9 Fraction; settings: salmonella enterica subsp. enterica serovar typhimurium; how it was run: as §1
Salmonella typhimurium [3] = experiment: Genotoxicity in Salmonella typhimurium TAMix by Ames test in absence of S9 fractions; assay type: toxicity, organism-based; settings: salmonella enterica subsp. enterica serovar typhimurium; how it was run: as §1
Salmonella typhimurium [4] = experiment: Genotoxicity in Salmonella typhimurium TAMix by Ames test in presence of S9 fractions; assay type: toxicity, organism-based, S9 Fraction; settings: salmonella enterica subsp. enterica serovar typhimurium; how it was run: as §1
[5] = target: T1, Fatty-acid amide hydrolase 1 (Rattus norvegicus, UniProt P97612); experiment: Inhibition of rat FAAH preincubated for 60 mins
T1 sequence (P97612 whole entry): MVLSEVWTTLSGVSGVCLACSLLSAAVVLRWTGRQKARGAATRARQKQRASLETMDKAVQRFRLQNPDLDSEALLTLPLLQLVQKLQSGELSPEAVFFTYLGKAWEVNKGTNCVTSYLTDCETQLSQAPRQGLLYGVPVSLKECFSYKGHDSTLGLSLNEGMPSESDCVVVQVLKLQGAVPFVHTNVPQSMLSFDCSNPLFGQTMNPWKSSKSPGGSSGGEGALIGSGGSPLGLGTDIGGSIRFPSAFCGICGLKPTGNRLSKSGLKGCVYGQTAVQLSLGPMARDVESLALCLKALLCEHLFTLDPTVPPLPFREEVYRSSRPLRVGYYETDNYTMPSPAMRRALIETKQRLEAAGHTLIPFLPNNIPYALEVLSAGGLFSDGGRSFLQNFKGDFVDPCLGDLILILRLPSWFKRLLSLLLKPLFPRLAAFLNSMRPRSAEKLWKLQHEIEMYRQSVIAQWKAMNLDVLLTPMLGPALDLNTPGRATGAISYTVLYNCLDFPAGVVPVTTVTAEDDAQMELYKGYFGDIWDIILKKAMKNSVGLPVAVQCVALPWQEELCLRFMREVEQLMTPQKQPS

[6] = target: T2, Fatty-acid amide hydrolase 1 (Homo sapiens, UniProt O00519); experiment: Inhibition of human FAAH preincubated for 60 mins
T2 sequence (O00519 whole entry): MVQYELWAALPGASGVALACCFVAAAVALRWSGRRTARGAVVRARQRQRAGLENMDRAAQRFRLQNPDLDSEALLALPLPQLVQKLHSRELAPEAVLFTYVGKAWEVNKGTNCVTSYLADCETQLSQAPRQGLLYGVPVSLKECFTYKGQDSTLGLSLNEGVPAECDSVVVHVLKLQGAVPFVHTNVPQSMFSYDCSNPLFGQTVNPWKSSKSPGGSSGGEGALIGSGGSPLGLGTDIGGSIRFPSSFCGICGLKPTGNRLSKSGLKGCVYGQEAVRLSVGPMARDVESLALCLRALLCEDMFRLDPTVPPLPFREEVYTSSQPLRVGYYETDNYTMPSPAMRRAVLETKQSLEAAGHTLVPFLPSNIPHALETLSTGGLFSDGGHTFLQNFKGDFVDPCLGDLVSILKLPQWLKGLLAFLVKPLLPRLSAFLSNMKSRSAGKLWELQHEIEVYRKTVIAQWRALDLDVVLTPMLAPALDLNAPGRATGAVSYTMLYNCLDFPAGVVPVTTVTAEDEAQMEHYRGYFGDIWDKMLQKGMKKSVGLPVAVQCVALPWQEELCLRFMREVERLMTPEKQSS

| Compound | IC50 [5] | IC50 [6] | Activity (Salmonella typhimurium [1]) | Activity (Salmonella typhimurium [2]) | Activity (Salmonella typhimurium [3]) | Activity (Salmonella typhimurium [4]) |
| --- | --- | --- | --- | --- | --- | --- |
| O=C(Nc1cccc2cn[nH]c12)N1CCN(Cc2cccc(Oc3ccc(Cl)cc3)c2)CC1 | 6 µM | – | – | Toxic | – | Toxic |
| O=C(Nc1cccnn1)N1CCN(Cc2cccc(Oc3ccc(Cl)cc3)c2)CC1 | 0.093 µM | – | Non-toxic | Non-toxic | Non-toxic | Non-toxic |
| O=C(Nc1noc2cnccc12)N1CCN(Cc2cccc(Oc3ccc(Cl)cc3)c2)CC1 | 0.0007 µM | – | Non-toxic | Non-toxic | Non-toxic | Non-toxic |
| O=C(Nc1nnn[nH]1)N1CCN(Cc2cccc(Oc3ccc(Cl)cc3)c2)CC1 | 0.046 µM | – | Non-toxic | Non-toxic | Non-toxic | Non-toxic |
| O=C(Nc1noc2ccncc12)N1CCN(Cc2cccc(Oc3ccc(Cl)cc3)c2)CC1 | 2.2 µM | – | Non-toxic | Non-toxic | Non-toxic | Non-toxic |
| O=C(Nc1cn2ccccc2n1)N1CCN(Cc2cccc(Oc3ccc(Cl)cc3)c2)CC1 | > 10 µM | > 10 µM | Non-toxic | Non-toxic | Non-toxic | Non-toxic |
| O=C(Nc1cncc2ccccc12)N1CCN(Cc2cccc(Oc3ccc(Cl)cc3)c2)CC1 | 0.0083 µM | – | – | Toxic | – | Toxic |
| O=C(Nc1cnc2[nH]ccc2c1)N1CCN(Cc2cccc(Oc3ccc(Cl)cc3)c2)CC1 | 0.021 µM | – | – | Toxic | – | Toxic |
| O=C(Nc1cccnc1)N1CCN(Cc2cccc(Oc3ccc(Cl)cc3)c2)CC1 | 0.033 µM | 0.0014 µM | Non-toxic | Non-toxic | Non-toxic | Non-toxic |
| O=C(Nc1cccc2nsnc12)N1CCN(Cc2cccc(Oc3ccc(Cl)cc3)c2)CC1 | 0.025 µM | – | Non-toxic | Non-toxic | Non-toxic | Non-toxic |
| O=C(Nc1ccon1)N1CCN(Cc2cccc(Oc3ccc(Cl)cc3)c2)CC1 | – | – | Non-toxic | Non-toxic | Non-toxic | Non-toxic |
| O=C(Nc1cnc2cc[nH]c2c1)N1CCN(Cc2cccc(Oc3ccc(Cl)cc3)c2)CC1 | 1.1 µM | – | – | Toxic | – | Toxic |
| O=C(Nc1nocc1Cl)N1CCN(Cc2cccc(Oc3ccc(Cl)cc3)c2)CC1 | 0.02 µM | – | Toxic | Toxic | Toxic | Toxic |

Second part, led by results:

| IC50 [5] | IC50 [6] | Compound | Activity (Salmonella typhimurium [1]) | Activity (Salmonella typhimurium [2]) | Activity (Salmonella typhimurium [3]) | Activity (Salmonella typhimurium [4]) |
| --- | --- | --- | --- | --- | --- | --- |
| 0.0057 µM | – | O=C(Nc1cccc2nccn12)N1CCN(Cc2cccc(Oc3ccc(Cl)cc3)c2)CC1 | Non-toxic | Non-toxic | Non-toxic | Non-toxic |
| 3.6 µM | – | O=C(Nc1ccc2nccn2c1)N1CCN(Cc2cccc(Oc3ccc(Cl)cc3)c2)CC1 | Non-toxic | Non-toxic | Non-toxic | Non-toxic |
| 0.0081 µM | – | O=C(Nc1noc2ccccc12)N1CCN(Cc2cccc(Oc3ccc(Cl)cc3)c2)CC1 | Non-toxic | Non-toxic | Non-toxic | Non-toxic |
| 0.15 µM | – | O=C(Nc1cc[nH]n1)N1CCN(Cc2cccc(Oc3ccc(Cl)cc3)c2)CC1 | Non-toxic | Non-toxic | Non-toxic | Non-toxic |
| 2.4 µM | – | O=C(Nc1ccn2ccnc2n1)N1CCN(Cc2cccc(Oc3ccc(Cl)cc3)c2)CC1 | Non-toxic | Non-toxic | Non-toxic | Non-toxic |
| 0.014 µM | – | O=C(Nc1noc2ncccc12)N1CCN(Cc2cccc(Oc3ccc(Cl)cc3)c2)CC1 | Non-toxic | Non-toxic | Non-toxic | Non-toxic |
| 0.022 µM | – | O=C(Nc1noc2cccnc12)N1CCN(Cc2cccc(Oc3ccc(Cl)cc3)c2)CC1 | Non-toxic | Non-toxic | Non-toxic | Non-toxic |
| 0.47 µM | – | O=C(Nc1cc2nccn2cn1)N1CCN(Cc2cccc(Oc3ccc(Cl)cc3)c2)CC1 | Non-toxic | Non-toxic | Non-toxic | Non-toxic |
| 2.6 µM | – | O=C(Nc1ccn2ccnc2c1)N1CCN(Cc2cccc(Oc3ccc(Cl)cc3)c2)CC1 | Toxic | Toxic | Toxic | Toxic |
| 0.3 µM | 0.006 µM | O=C(Nc1ccccc1)N1CCN(Cc2cccc(Oc3ccc(Cl)cc3)c2)CC1 | Non-toxic | Non-toxic | Non-toxic | Non-toxic |
| 3.5 µM | – | O=C(Nc1cccn2ccnc12)N1CCN(Cc2cccc(Oc3ccc(Cl)cc3)c2)CC1 | Non-toxic | Non-toxic | Non-toxic | Non-toxic |
| 0.15 µM | – | O=C(Nc1cnccn1)N1CCN(Cc2cccc(Oc3ccc(Cl)cc3)c2)CC1 | Non-toxic | Non-toxic | Non-toxic | Non-toxic |
| 0.12 µM | – | O=C(Nc1cnc2ccccn12)N1CCN(Cc2cccc(Oc3ccc(Cl)cc3)c2)CC1 | Non-toxic | Non-toxic | Non-toxic | Non-toxic |
| 0.053 µM | – | O=C(Nc1cnc2cccnn12)N1CCN(Cc2cccc(Oc3ccc(Cl)cc3)c2)CC1 | Non-toxic | Non-toxic | Non-toxic | Non-toxic |
| 0.024 µM | – | O=C(Nc1ccnc2nccn12)N1CCN(Cc2cccc(Oc3ccc(Cl)cc3)c2)CC1 | Non-toxic | Non-toxic | Non-toxic | Non-toxic |
| 0.2 µM | – | Cc1nc2cc(NC(=O)N3CCN(Cc4cccc(Oc5ccc(Cl)cc5)c4)CC3)ccc2o1 | – | Toxic | – | Toxic |
| 0.12 µM | – | O=C(Nc1cccc2nonc12)N1CCN(Cc2cccc(Oc3ccc(Cl)cc3)c2)CC1 | – | Toxic | – | Toxic |

Reference: ChEMBL document CHEMBL2202994, “Heteroaryl urea inhibitors of fatty acid amide hydrolase: structure-mutagenicity relationships for arylamine metabolites” (Bioorg Med Chem Lett, 2012)
